Calls of active or inactive are those of the source. No cut-off for these calls is given here.
Experiments:
[1] = Antiproliferative activity against human SKBR3 cells after 72 hrs by MTS/PMS assay; type: functional, cell-based; conditions: SK-BR-3, 72 h
How it was run: (§1)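 Cells kept in 1:1 Advanced DMEM/F12 with non-essential amino acids, 2 mM L-glutamine, penicillin/streptomycin and 10% FBS at 37 °C, 5% CO2. Seeded 2000 cells/well, attached overnight, then given compound at varying concentrations in DMSO (1% final) for 72 h. Viable cells read by MTS/PMS. Normalised to 1% DMSO wells as 100% proliferation. IC50 from separate experiments run in triplicate.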

MCF7 = assay: Antiproliferative activity against human MCF7 cells after 72 hrs by MTS/PMS assay; type: functional, cell-based; conditions: MCF7, 72 h; how it was run: as §1
[2] = target: T1, Heat shock protein HSP90 (Homo sapiens) (UniProt P07900+P08238); assay: Inhibition of HSP90 in human MCF7 cells assessed as induction of Raf protein degradation at 0.5 to 5 times antiproliferative IC50 level after 24 hrs by Western blotting method; type: cell-based
How it was run: (§2)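 MCF-7 cells, grown as for proliferation, treated 24 h with compound in DMSO (1% final). Geldanamycin 0.5 μM and DMSO served as controls. Lysis in cold RIPA with 1 mM PMSF, 2 mM orthovanadate and protease inhibitors, 1 h on ice, then cleared at 14000g, 10 min, 4 °C. BCA protein assay; 20 μg protein run reducing, blotted to nitrocellulose, probed with client antibodies, HRP chemiluminescence. High and low doses were 5-fold and 0.5-fold the antiproliferative value.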

[3] = target: T1, Heat shock protein HSP90 (Homo sapiens); assay: Inhibition of HSP90 in human MCF7 cells assessed as induction of Her2 protein degradation at 0.5 to 5 times antiproliferative IC50 level after 24 hrs by Western blotting method; type: cell-based; how it was run: as §2
[4] = target: T1, Heat shock protein HSP90 (Homo sapiens); assay: Inhibition of HSP90 in human MCF7 cells assessed as induction of Akt protein degradation at 0.5 to 5 times antiproliferative IC50 level after 24 hrs by Western blotting method; type: cell-based; how it was run: as §2

SMILES | IC50 (MCF7) [nM] | inhibition [2] | inhibition [3] | inhibition [4] | IC50 [1] [nM]
CC(=O)Oc1ccc(C(=O)Nc2cccc(-c3cccc(OC4CCN(C)CC4)c3)c2)cc1CC=C(C)C | 1700 |  |  |  | 1760
COc1ccc(C(=O)Nc2ccc(-c3ccc(OC4CCN(C)CC4)cc3)cc2)cc1-c1ccc(O)cc1 | 500 |  |  |  | 130
COc1cccc(-c2cc(C(=O)Nc3ccc(-c4ccc(OC5CCN(C)CC5)cc4)c(N)c3)ccc2OC)c1 | 2070 |  |  |  | 3900
COc1cccc(-c2cc(C(=O)Nc3ccc(-c4ccc(OC5CCN(C)CC5)cc4)cc3Cl)ccc2OC)c1 | 1800 |  |  |  | 4290
Cc1ccc(C(=O)Nc2ccc(-c3ccc(OC4CCN(C)CC4)cc3)cc2)cc1I | 1170 |  |  |  | 930
CN1CCC(Oc2ccc(-c3ccc(NC(=O)c4ccc(Cl)cc4Cl)cc3)cc2)CC1 | 1370 |  |  |  | 800
COc1cccc(-c2cc(C(=O)Nc3ccc(-c4ccc(OC5CCN(C)CC5)cc4)cc3NC(C)=O)ccc2OC)c1 | 1660 |  |  |  | 3510
COc1cccc(-c2cc(C(=O)Nc3ccc(-c4ccc(OC5CCN(C)CC5)c(OC)c4)cc3)ccc2OC)c1 | 1320 |  |  |  | 680
COc1cccc(-c2cc(C(=O)Nc3ccc(-c4ccc(OC5CCN(C)CC5)cn4)cc3)ccc2OC)c1 | 1300 |  |  |  | 1910
CC(=O)Oc1ccc(C(=O)Nc2ccc(-c3ccc(OC4CCN(C)CC4)cc3)cc2)cc1CC=C(C)C | 1370 |  |  |  | 1820
CN1CCC(Oc2ccc(-c3ccc(NC(=O)c4cccc(-c5ccccc5)c4)cc3)cc2)CC1 | 1150 | Active | Active | Active | 730
COc1cccc(-c2cc(C(=O)Nc3ccc(-c4ccc(OC5CCN(C)CC5)cc4)c([N+](=O)[O-])c3)ccc2OC)c1 | 3320 |  |  |  | 2480
COc1cccc(-c2cc(C(=O)Nc3ccc(-c4ccc(OC5CCN(C)CC5)c(NC(C)=O)c4)cc3)ccc2OC)c1 | 1840 |  |  |  | 2660
COc1cccc(-c2cc(C(=O)Nc3ccc(-c4ccc(OC5CCN(C)CC5)cc4)nc3)ccc2OC)c1 | 1020 |  |  |  | 1210
COc1cccc(-c2cc(C(=O)Nc3ccc(-c4ccc(OC5CCN(C)CC5)cc4)c(C)c3)ccc2OC)c1 | 1570 |  |  |  | 970
CN1CCC(Oc2ccc(-c3ccc(NC(=O)c4ccc5ncccc5c4)cc3)cc2)CC1 | 2070 |  |  |  | 1310
COc1cccc(-c2cc(C(=O)Nc3ccc(-c4ccc(OC5CCN(C)CC5)cc4)cc3C)ccc2OC)c1 | 1430 |  |  |  | 2470

SMILES | IC50 (MCF7) [nM] | inhibition [2] | inhibition [3] | inhibition [4] | IC50 [1] [nM]
CN1CCC(Oc2ccc(-c3ccc(NC(=O)c4ccc(C(C)(C)C)cc4)cc3)cc2)CC1 | 1080 |  |  |  | 1260
COc1cccc(C(=O)Nc2ccc(-c3ccc(OC4CCN(C)CC4)cc3)cc2)c1 | 5310 |  |  |  | 2870
Cc1ccc(C(=O)Nc2ccc(-c3ccc(OC4CCN(C)CC4)cc3)cc2)cc1Br | 3350 |  |  |  | 2800
COc1cccc(-c2cc(C(=O)Nc3ccc(-c4ccc(OC5CCN(C)CC5)cc4)cc3N)ccc2OC)c1 | 2250 |  |  |  | 3210
COc1ccc(C(=O)Nc2ccc(-c3ccc(OC4CCN(C)CC4)cc3)cc2)cc1-c1cccc(N)c1 | 1670 |  |  |  | 1520
COc1cccc(-c2cc(C(=O)Nc3ccc(-c4ccc(OC5CCN(C)CC5)cc4)cc3[N+](=O)[O-])ccc2OC)c1 | 1150 |  |  |  | 3400
COc1cccc(-c2cc(C(=O)Nc3ccc(-c4ccc(OC5CCN(C)CC5)nc4)cc3)ccc2OC)c1 | 1560 |  |  |  | 1670
COc1cccc(-c2cc(C(=O)Nc3ccc(-c4ccc(OC5CCN(C)CC5)cc4)c(OC)c3)ccc2OC)c1 | 1500 |  |  |  | 900
CN1CCC(Oc2ccc(-c3ccc(NC(=O)c4cnc5ccccc5c4)cc3)cc2)CC1 | 2760 |  |  |  | 2420
CC(=O)Oc1ccc(C(=O)Nc2cccc(-c3ccc(OC4CCN(C)CC4)cc3)c2)cc1CC=C(C)C | 2710 |  |  |  | 3470
CN1CCC(Oc2ccc(-c3ccc(NC(=O)c4cc(Cl)cc(Cl)c4)cc3)cc2)CC1 | 1680 |  |  |  | 810
COc1cccc(-c2cc(C(=O)Nc3ccc(-c4ccc(OC5CCN(C)CC5)c(C)c4)cc3)ccc2OC)c1 | 1690 |  |  |  | 830
CN1CCC(Oc2ccc(-c3ccc(NC(=O)c4cc5ccccc5s4)cc3)cc2)CC1 | 2010 |  |  |  | 1320
COc1cccc(-c2cc(C(=O)Nc3ccc(-c4ccc(OC5CCN(C)CC5)c(N)c4)cc3)ccc2OC)c1 | 5950 |  |  |  | 2230
COc1ccc(-c2cc(C(=O)Nc3ccc(-c4ccc(OC5CCN(C)CC5)cc4)cc3)ccc2OC)cc1 | 790 |  |  |  | 630
COc1cccc(-c2cc(C(=O)Nc3ccc(-c4ccc(OC5CCN(C)CC5)cc4)cn3)ccc2OC)c1 | 1150 |  |  |  | 1070
CN1CCC(Oc2ccc(-c3ccc(NC(=O)c4cccc(Cl)c4)cc3)cc2)CC1 | 2830 |  |  |  | 1940

More lines, in order of falling IC50 (MCF7), values ahead:

IC50 (MCF7) [nM] | inhibition [2] | inhibition [3] | inhibition [4] | SMILES | IC50 [1] [nM]
6670 |  |  |  | CN1CCC(Oc2ccc(-c3ccc(NC(=O)c4ccccc4-c4ccccc4)cc3)cc2)CC1 | 6260
4660 |  |  |  | COc1cccc(-c2cc(C(=O)Nc3ccc(-c4ccc(OC5CCN(C)CC5)cc4)c(NC(C)=O)c3)ccc2OC)c1 | 2520
4440 |  |  |  | CN1CCC(Oc2ccc(-c3ccc(NC(=O)c4ccc(-c5ccccc5)cc4)cc3)cc2)CC1 | 4590
3950 |  |  |  | CN1CCC(Oc2ccc(-c3ccc(NC(=O)c4ccccc4)cc3)cc2)CC1 | 4130
3440 |  |  |  | COc1cccc(-c2cc(C(=O)Nc3ccc(-c4ccc(OC5CCN(C)CC5)cc4)c(Cl)c3)ccc2OC)c1 | 2210
2280 |  |  |  | Cc1ccc(C(=O)Nc2ccc(-c3ccc(OC4CCN(C)CC4)cc3)cc2)cc1Cl | 1960
1760 |  |  |  | COc1cccc(-c2cc(C(=O)Nc3ccc(-c4ccc(OC5CCN(C)CC5)cc4N)cc3)ccc2OC)c1 | 2130
1600 |  |  |  | CN1CCC(Oc2ccc(-c3ccc(NC(=O)c4ccc(Cl)c(Cl)c4)cc3)cc2)CC1 | 1200
1480 |  |  |  | COc1cccc(-c2cc(C(=O)Nc3ccc(-c4ccc(OC5CCN(C)CC5)c(Cl)c4)cc3)ccc2OC)c1 | 1840
1480 |  |  |  | COc1cccc(-c2cc(C(=O)Nc3ccc(-c4ccc(OC5CCN(C)CC5)cc4Cl)cc3)ccc2OC)c1 | 1280
1430 |  |  |  | COc1ccc(C(=O)Nc2ccc(-c3ccc(OC4CCN(C)CC4)cc3)cc2)cc1-c1cccc(NC(C)=O)c1 | 3370
1360 |  |  |  | COc1cccc(-c2cc(C(=O)Nc3ccc(-c4ccc(OC5CCN(C)CC5)cc4NC(C)=O)cc3)ccc2OC)c1 | 3390
1350 |  |  |  | COc1cccc(-c2cc(C(=O)Nc3ccc(-c4ccc(OC5CCN(C)CC5)cc4OC)cc3)ccc2OC)c1 | 1410
1300 |  |  |  | COc1cccc(-c2cc(C(=O)Nc3ccc(-c4ccc(OC5CCN(C)CC5)cc4[N+](=O)[O-])cc3)ccc2OC)c1 | 1180
1270 |  |  |  | Cc1ccc(C(=O)Nc2ccc(-c3ccc(OC4CCN(C)CC4)cc3)cc2)cc1 | 980
1250 |  |  |  | COc1cccc(-c2cc(C(=O)Nc3cccc(-c4ccc(OC5CCN(C)CC5)cc4)c3)ccc2OC)c1 | 3650
1230 |  |  |  | COc1cccc(-c2cc(C(=O)Nc3ccc(-c4ccc(OC5CCN(C)CC5)c([N+](=O)[O-])c4)cc3)ccc2OC)c1 | 2070
1220 |  |  |  | COc1cccc(-c2cc(C(=O)Nc3ccc(-c4ccc(OC5CCN(C)CC5)cc4)cc3OC)ccc2OC)c1 | 3920
1210 |  |  |  | COc1cccc(-c2cc(C(=O)Nc3ccc(-c4ccc(OC5CCN(C)CC5)cc4C)cc3)ccc2OC)c1 | 1180
1090 |  |  |  | COc1ccc(C(=O)Nc2ccc(-c3ccc(OC4CCN(C)CC4)cc3)cc2)cc1-c1cccc([N+](=O)[O-])c1 | 400
1080 |  |  |  | COc1ccc(C(=O)Nc2ccc(-c3ccc(OC4CCN(C)CC4)cc3)cc2)cc1-c1cccc(O)c1 | 1560
1030 |  |  |  | Cc1cc(C(=O)Nc2ccc(-c3ccc(OC4CCN(C)CC4)cc3)cc2)ccc1Cl | 1110
1020 |  |  |  | COc1cccc(-c2cccc(C(=O)Nc3ccc(-c4ccc(OC5CCN(C)CC5)cc4)cc3)c2)c1 | 810
820 |  |  |  | COc1ccc(C(=O)Nc2ccc(-c3ccc(OC4CCN(C)CC4)cc3)cc2)cc1-c1ccc(Cl)cc1 | 1060
620 |  |  |  | COc1ccc(C(=O)Nc2ccc(-c3ccc(OC4CCN(C)CC4)cc3)cc2)cc1-c1cccc(OC(C)=O)c1 | 270
520 | inactive | inactive | inactive | CN1CCC(Oc2ccc(-c3ccc(NC(=O)c4ccc(Cl)cc4)cc3)cc2)CC1 | 570
520 | inactive | inactive | inactive | CN1CCC(Oc2ccc(-c3ccc(NC(=O)c4ccc(Br)cc4)cc3)cc2)CC1 | 520
370 |  |  |  | CC(C)=CCc1cc(NC(=O)Nc2cc3ccc(OC4CCN(C)CC4)c(C)c3oc2=O)ccc1O | 390

— ChEMBL document CHEMBL3352814, “Design, synthesis and biological evaluation of biphenylamide derivatives as Hsp90 C-terminal inhibitors” (Eur J Med Chem, 2015)
